# Legend:
# [1] = Glycan array binding of FITC-labeled galectins; settings: for Affinity for sialylated (and sulfated) galactosides on the array: site B; for Glycans bound on the array (overall): all glycans of the array; for Glycans bound on the array: 200 μg/ml galectin
# In short: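 The printed array carries 406 glycans, six spots each, on NHS-activated glass. FITC-galectins at 200 μg/ml in Tris-buffered saline pH 7.4 (2 mM CaCl2, 2 mM MgCl2, 1% BSA, 0.05% Tween 20) were incubated 60 min at room temperature in the dark under a coverslip, then washed and dried. Slides were scanned at 488 nm and read as RFU (ceiling 40,000). Highest and lowest spots were dropped and the remaining four averaged.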
# Fluorescence anisotropy = assay type: binding; settings: for Affinity for 3-sialylated galactosides: probes 6–9 (6–8 for Xenopus); for Affinity for 3-sialylated galactosides / Affinity for GlcNAcβ1–3-substituted galactosides: relative to human wild type galectin-3; for Affinity for GlcNAcβ1–3-substituted galactosides: probes 9–15; for Binding to glycans where LacNAc or Galβ1–3GlcNAc is likely in site C-D: e.g. probes 2, 3, 7 and 8
# In short: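 Equilibrium fluorescence anisotropy with 0.1 μM fluorescein-tagged saccharide probe (15 probes) titrated with 0.05–80 μM lactose-freed galectin. Read at room temperature and after incubation on ice (about 4 °C), ex 485/em 520 nm. Kd derived from the binding curve using probe-alone (A0) and saturated (Amax) anisotropy, with Amax extrapolated for partial curves. Not detected if anisotropy stayed ≤50 mA at 50 μM galectin.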
# [2] = system: N-Ras to K-Ras activation; settings: cited from earlier work
# [3] = system: intracellular anti-apoptotic effect; settings: cited from earlier work
# SKBR3 cells = experiment: Localization of EGFP-galectin-3 and mutants in transfected cells; assay type: cell-based, human; settings: EGFP fusion protein; for Entry into vesicles: stably transfected
# In short: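 SKBR3 breast cancer cells were Lipofectamine-transfected with pEGFP-C1 EGFP-galectin-3 constructs and grown in RPMI 1640/10% FBS with 1 mg/ml G418 for ≥2 weeks to obtain stable lines. Cells were grown 1–2 days on coverslips, fixed in 4% paraformaldehyde, mounted with DAPI and viewed by epifluorescence microscopy. Fluorescent vesicles (dots) per cell were counted in 300 cells per construct.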
# TNFα-primed neutrophils = experiment: NADPH oxidase activation of TNFα-primed neutrophils; assay type: cell-based, human; settings: for Activation of primed neutrophils (release of oxygen radicals): dose response relative to wild type galectin-3 run in parallel, up to 3.5 μM
# In short: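 Human neutrophils (1 × 10^7/ml) were primed 20 min at 37 °C with TNFα 10 ng/ml. Tubes held 10^6 cells and were equilibrated 5 min at 37 °C before galectin was added. Chemiluminescence was recorded continuously. Extracellular superoxide was read with HRP (4 units) plus isoluminol (6 × 10^-5 M). Intracellular ROS was read with SOD (50 units), catalase (2000 units) and luminol (2 × 10^-5 M). Peak responses were normalized to the parallel 3.5 μM wild-type peak.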
# neutrophils [4] = experiment: Galectin binding to neutrophils; assay type: cell-based, human; settings: FITC-labeled galectin 40 μg/ml
# In short: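 Human blood neutrophils from buffy coats (dextran sedimentation, Ficoll-Paque) were pretreated at 37 °C with or without TNFα, or held at 4 °C without it. They were then incubated 1 h at 4 or 37 °C with FITC-galectin (40 μg/ml) and washed twice in PBS/0.02% NaN3/EDTA. Flow cytometry gave geometric mean fluorescence from three neutrophil batches (mean, S.E.), with paired one-tailed t tests.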
# neutrophils [5] = settings: cited from earlier work
# [6] = cited from earlier work
# Shigella bacteria = settings: cited from earlier work
# MDCK cells = settings: EGFP fusion protein in MDCK cells; cited from earlier work
# [7] = cited from earlier work; remark: listed apart in the source
# [8] = cited from earlier work; remark: listed apart in the source
# [9] = compared with human galectin-3; cited from earlier work
molecule,measurement,setting,value
"A146Q: Human galectin-3 point mutant in site B, Ala-146 to Gln",Affinity for glycans with GalNAcα in site B on the array,[1]; but not those with Galα (blood group B type),selective loss of affinity
same,Affinity for 3-sialylated galactosides,Fluorescence anisotropy,slightly reduced affinity
same,Affinity for GlcNAcβ1–3-substituted galactosides,Fluorescence anisotropy,"retained affinity, albeit lower"
"G182A: Human galectin-3 point mutant near site C, Gly-182 to Ala",Induction of a shift from N-Ras to K-Ras activation,[2],lost
same,Binding to Galβ1–3GlcNAc containing glycans on the array,[1]; relative to wild type,"preferentially, although not exclusively, lost binding"
same,Intracellular anti-apoptotic effect,[3],lost
same,Entry into vesicles,SKBR3 cells,much fewer in number per cell
K176L/N180T: Human galectin-3 double mutant obtained by a mistake in primer design,Concentration inducing significant neutrophil activation,TNFα-primed neutrophils; TNFα-primed neutrophils,≤ 0.2 µM
same,Activation of primed neutrophils (release of oxygen radicals),TNFα-primed neutrophils,clearly increased potency
same,Affinity for some of the longer GlcNAcβ-extended galactosides,Fluorescence anisotropy; compared with K176L,slightly increased affinity
"K176L: Human galectin-3 point mutant in site B, Lys-176 to Leu",Affinity for sialylated (and sulfated) galactosides on the array,[1]; relative to wild type,lost affinity
same,Binding to primed and non-primed neutrophils,neutrophils [4],about equally well
same,Increase in binding after TNFα priming,neutrophils [4],30–50%
same,Activation of primed neutrophils (release of oxygen radicals),TNFα-primed neutrophils,clearly increased potency
same,Affinity for 3-sialylated galactosides,Fluorescence anisotropy,lost affinity
same,Affinity for GlcNAcβ1–3-substituted galactosides,Fluorescence anisotropy,significantly better than wild type galectin-3
"R144S: Human galectin-3 point mutant in site B, Arg-144 to Ser",Affinity for sialylated (and sulfated) galactosides on the array,[1]; relative to wild type,lost affinity
same,Affinity for the GalNAcα extended galactoside,"Fluorescence anisotropy; probe 5 (A-tetrasaccharide), relative to wild type",increased affinity
same,Affinity for 3-sialylated galactosides,Fluorescence anisotropy,lost affinity
same,Affinity for GlcNAcβ1–3-substituted galactosides,Fluorescence anisotropy,lost affinity
"R186I: Human galectin-3 mutant replacing Arg-186 with Ile, as found in galectin-8N",Glycans bound on the array (overall),[1],bound a few more glycans
same,"Background binding, maximum",[1]; remaining 227 glycans not expected to bind galectins,2674 RFU
same,Binding to glycans where LacNAc or Galβ1–3GlcNAc is likely in site C-D,Fluorescence anisotropy,lost binding
same,Affinity for glycans with Lac in site C-D,Fluorescence anisotropy; relative to wild type,retained reduced affinity
R186S: Human galectin-3 mutant replacing Arg-186 with Ser (site D),Ability to promote the phagocytosis of apoptotic cells by neutrophils,neutrophils [5],lost
same,Ability to bind human serum glycoproteins,[6],completely lost the ability to bind human serum glycoproteins
same,Glycans bound on the array (overall),[1],bound only one glycan
same,Accumulation around invading Shigella bacteria,Shigella bacteria,did not accumulate around invading Shigella bacteria
same,Binding to primed and non-primed neutrophils,neutrophils [4],did not bind any of the neutrophil preparations
same,Vesicle entry and apical targeting of glycoproteins,MDCK cells,did not enter vesicles and did not direct apical targeting of glycoproteins
same,Binding to glycans where LacNAc or Galβ1–3GlcNAc is likely in site C-D,Fluorescence anisotropy,lost binding
same,Affinity for glycans with Lac in site C-D,Fluorescence anisotropy; relative to wild type,retained reduced affinity
same,Entry into vesicles,SKBR3 cells,not visible in vesicles
wild type galectin-3: Recombinant human galectin-3 produced in E. coli; expressed as EGFP fusion in SKBR3 cells,Binding of galactosides with 3-linked N-glycoloyl neuraminic acid (NeuGc),[1]; compared with NeuAc,equally well
same,Glycans bound on the array,[1]; glycans with a LacNAc available for binding in site C-D,45 of 94
same,Glycans bound on the array,[1]; glycans with available Galβ1–3GlcNAc,15 of 36
same,Glycans bound on the array,[1]; glycans with only Galβ1–3GalNAc available,did not bind at all
same,Glycans bound on the array,[1]; glycans with only lactose available,6 of 24
same,Binding to primed and non-primed neutrophils,neutrophils [4],about equally well
same,Increase in binding after TNFα priming,neutrophils [4],30–50%
same,Enhancement of binding affinity by addition of GalNAcα1–3 or Galα1–3,[7],10–25 fold
same,Affinity for Galβ1–3GalNAc lower than for LacNAc,[8],10–50 fold
same,Entry into vesicles,SKBR3 cells,entered vesicles in some of the cells
same,Cells with dots (galectin containing vesicles),SKBR3 cells; depending on how confluent the cells were,15–30 % of cells
"Mouse galectin-3: Recombinant mouse galectin-3 orthologue (protein, UniProt P16110 2-264, looked up) Galectin-3: ADSFSLNDALAGSGNPNPQGYPGAWGNQPGAGGYPGAAYPGAYPGQAPPGAYPGQAPPGAYPGQAPPSAYPGPTAPGAYPGPTAPGAYPGQPAPGAFPGQPGAPGAYPQCSGGYPAAGPYGVPAGPLTVPYDLPLPGGVMPRMLITIMGTVKPNANRIVLDFRRGNDVAFHFNPRFNENNRRVIVCNTKQDNNWGKEERQSAFPFESGKPFKIQVLVEADHFKVAVNDAHLLQYNHRMKNLREISQLGISGDITLTSANHAMI",Affinity for GlcNAcβ1–3-substituted galactosides,Fluorescence anisotropy,lower affinity for all the saccharide probes tested and most significantly for the ones extended by GlcNAcβ
same,Affinity for all the saccharide probes tested,Fluorescence anisotropy; relative to human galectin-3,lower affinity
"Rat galectin-3: Rat galectin-3 orthologue, not available for study here; literature data (protein, UniProt P08699 2-262, looked up) Galectin-3: ADGFSLNDALAGSGNPNPQGWPGAWGNQPGAGGYPGASYPGAYPGQAPPGGYPGQAPPSAYPGPTGPSAYPGPTAPGAYPGPTAPGAFPGQPGGPGAYPSAPGAYPSAPGAYPATGPFGAPTGPLTVPYDMPLPGGVMPRMLITIIGTVKPNANSITLNFKKGNDIAFHFNPRFNENNRRVIVCNTKQDNNWGREERQSAFPFESGKPFKIQVLVEADHFKVAVNDVHLLQYNHRMKNLREISQLGIIGDITLTSASHAMI",Lower affinity for NeuAcα2–3Lac,[9],~5 fold

# — paper PMC2966122 (The Journal of Biological Chemistry, 2010)
